From ChEMBL document CHEMBL4425110, “ICI 56,780 Optimization: Structure-Activity Relationship Studies of 7-(2-Phenoxyethoxy)-4(1H)-quinolones with Antimalarial Activity” (J Med Chem, 2016)

system: Plasmodium falciparum; test: Antimalarial activity against Plasmodium falciparum TM90-C2B; format: functional, organism-based; conditions: not given

| SMILES | EC50 |
| --- | --- |
| CCCCc1cc2c(=O)cc[nH]c2cc1OCCOc1ccccc1 | 0.43 µM |
| CCCCc1cc2c(=O)c(C(=O)O)c[nH]c2cc1OCCOc1ccccc1 | 1.11 µM |
| CCCCc1cc2c(=O)c(C(=O)NC)c[nH]c2cc1OCCOc1ccccc1 | 3.98 µM |
| O=c1cc[nH]c2cc(OCCOc3ccccc3)ccc12 | 7.68 µM |
| CCc1ccc2[nH]cc(C(=O)OC)c(=O)c2c1 | > 10.8 µM |
| CCCCc1cc2c(=O)c(C(=O)NC(C)C)c[nH]c2cc1OCCOc1ccccc1 | 5.14 µM |
| COC(=O)c1c[nH]c2ccc(C(C)C)cc2c1=O | > 10.2 µM |
| COC(=O)c1c[nH]c2cc(OCCOc3ccccc3)c(Br)cc2c1=O | 0.847 µM |
| CCCCc1cc2c(=O)c(I)c[nH]c2cc1OCCOc1ccccc1 | 0.00604 µM |
| COC(=O)c1c[nH]c2ccc(OCCCc3ccccc3)cc2c1=O | 3.67 µM |
| CCCCc1cc2c(=O)c(C(=O)N(C)C)c[nH]c2cc1OCCOc1ccccc1 | > 6.12 µM |

system: Plasmodium berghei; test: Antimalarial activity against Plasmodium berghei infected in mouse assessed as inhibition of parasitemia at 50 mg/kg, po administered as single dose measured on day 3 post drug exposure relative to untreated control; format: functional; conditions: 72 h
Summary of the method: (§1)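 Two infected mice per compound were each given a single oral dose of 50 mg/kg, suspended in PEG400, on day 1 post-exposure. Parasitemia was assessed on days 3 and 6 post-exposure.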

| SMILES | inhibition in vivo at 50 mg/kg |
| --- | --- |
| COC(=O)c1c[nH]c2ccc(OCCCc3ccccc3)cc2c1=O | 76.9% |

system: J774; test: Cytotoxicity against mouse J774 cells; format: cell-based; conditions: not given

| SMILES | EC50 |
| --- | --- |
| CCCCc1cc2c(=O)cc[nH]c2cc1OCCOc1ccccc1 | > 20 µM |
| CCCCc1cc2c(=O)c(C(=O)O)c[nH]c2cc1OCCOc1ccccc1 | > 20 µM |
| CCCCc1cc2c(=O)c(C(=O)NC)c[nH]c2cc1OCCOc1ccccc1 | > 20 µM |
| O=c1cc[nH]c2cc(OCCOc3ccccc3)ccc12 | > 20 µM |
| CCc1ccc2[nH]cc(C(=O)OC)c(=O)c2c1 | > 20 µM |
| CCCCc1cc2c(=O)c(C(=O)NC(C)C)c[nH]c2cc1OCCOc1ccccc1 | > 20 µM |
| COC(=O)c1c[nH]c2ccc(C(C)C)cc2c1=O | > 20 µM |
| COC(=O)c1c[nH]c2cc(OCCOc3ccccc3)c(Br)cc2c1=O | > 20 µM |
| CCCCc1cc2c(=O)c(I)c[nH]c2cc1OCCOc1ccccc1 | > 10 µM |
| COC(=O)c1c[nH]c2ccc(OCCCc3ccccc3)cc2c1=O | 17.1 µM |
| CCCCc1cc2c(=O)c(C(=O)N(C)C)c[nH]c2cc1OCCOc1ccccc1 | 15.3 µM |

system: Plasmodium berghei; test: Antimalarial activity against Plasmodium berghei; format: functional, organism-based; conditions: not given
Summary of the method: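 In vitro liver-stage (exoerythrocytic) assay against P. berghei; the value is the EC50 (nM).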

| SMILES | EC50 |
| --- | --- |
| CCCCc1cc2c(=O)cc[nH]c2cc1OCCOc1ccccc1 | 5.82 nM |
| CCCCc1cc2c(=O)c(C(=O)O)c[nH]c2cc1OCCOc1ccccc1 | 0.267 nM |
| CCCCc1cc2c(=O)c(C(=O)NC)c[nH]c2cc1OCCOc1ccccc1 | 2.87 nM |
| O=c1cc[nH]c2cc(OCCOc3ccccc3)ccc12 | > 354 nM |
| COC(=O)c1c[nH]c2cc(OCCOc3ccccc3)c(Br)cc2c1=O | 0.336 nM |
| CCCCc1cc2c(=O)c(I)c[nH]c2cc1OCCOc1ccccc1 | 2.55 nM |
| COC(=O)c1c[nH]c2ccc(OCCCc3ccccc3)cc2c1=O | 11.1 nM |
| CCCCc1cc2c(=O)c(C(=O)N(C)C)c[nH]c2cc1OCCOc1ccccc1 | 122 nM |

system: Plasmodium falciparum; test: Antimalarial activity against Plasmodium falciparum W2; format: functional, organism-based; conditions: not given

| SMILES | EC50 |
| --- | --- |
| CCCCc1cc2c(=O)cc[nH]c2cc1OCCOc1ccccc1 | 328 nM |
| CCCCc1cc2c(=O)c(C(=O)O)c[nH]c2cc1OCCOc1ccccc1 | 64 nM |
| CCCCc1cc2c(=O)c(C(=O)NC)c[nH]c2cc1OCCOc1ccccc1 | 13.3 nM |
| O=c1cc[nH]c2cc(OCCOc3ccccc3)ccc12 | 5960 nM |
| CCc1ccc2[nH]cc(C(=O)OC)c(=O)c2c1 | 145 nM |
| CCCCc1cc2c(=O)c(C(=O)NC(C)C)c[nH]c2cc1OCCOc1ccccc1 | 3340 nM |
| COC(=O)c1c[nH]c2ccc(C(C)C)cc2c1=O | 354 nM |
| COC(=O)c1c[nH]c2cc(OCCOc3ccccc3)c(Br)cc2c1=O | 4.47 nM |
| CCCCc1cc2c(=O)c(I)c[nH]c2cc1OCCOc1ccccc1 | 1.23 nM |
| COC(=O)c1c[nH]c2ccc(OCCCc3ccccc3)cc2c1=O | 14.4 nM |
| CCCCc1cc2c(=O)c(C(=O)N(C)C)c[nH]c2cc1OCCOc1ccccc1 | 56.7 nM |

system: not listed separately; test: Liver blood index, ratio of EC50 for Plasmodium falciparum W2 to EC50 for Plasmodium berghei; format: functional; conditions: not given
Summary of the method: (§2)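 Liver-stage EC50 measured in vitro against P. berghei. Liver blood index is the blood-stage EC50 divided by the P. berghei EC50, using either W2 or TM90-C2B as the blood-stage strain.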

| SMILES | Ratio EC50 |
| --- | --- |
| CCCCc1cc2c(=O)cc[nH]c2cc1OCCOc1ccccc1 | 56.4 |
| CCCCc1cc2c(=O)c(C(=O)O)c[nH]c2cc1OCCOc1ccccc1 | 240 |
| CCCCc1cc2c(=O)c(C(=O)NC)c[nH]c2cc1OCCOc1ccccc1 | 4.63 |
| COC(=O)c1c[nH]c2cc(OCCOc3ccccc3)c(Br)cc2c1=O | 13.3 |
| CCCCc1cc2c(=O)c(I)c[nH]c2cc1OCCOc1ccccc1 | 0.482 |
| COC(=O)c1c[nH]c2ccc(OCCCc3ccccc3)cc2c1=O | 1.3 |
| CCCCc1cc2c(=O)c(C(=O)N(C)C)c[nH]c2cc1OCCOc1ccccc1 | 0.46 |

system: not listed separately; test: Liver blood index, ratio of EC50 for Plasmodium falciparum TM90-C2B to EC50 for Plasmodium berghei; format: functional; conditions: not given; summary of the method: as §2

| SMILES | Ratio EC50 |
| --- | --- |
| CCCCc1cc2c(=O)cc[nH]c2cc1OCCOc1ccccc1 | 73.9 |
| CCCCc1cc2c(=O)c(C(=O)O)c[nH]c2cc1OCCOc1ccccc1 | 4160 |
| CCCCc1cc2c(=O)c(C(=O)NC)c[nH]c2cc1OCCOc1ccccc1 | 1390 |
| COC(=O)c1c[nH]c2cc(OCCOc3ccccc3)c(Br)cc2c1=O | 2520 |
| CCCCc1cc2c(=O)c(I)c[nH]c2cc1OCCOc1ccccc1 | 2.37 |
| COC(=O)c1c[nH]c2ccc(OCCCc3ccccc3)cc2c1=O | 331 |
| CCCCc1cc2c(=O)c(C(=O)N(C)C)c[nH]c2cc1OCCOc1ccccc1 | > 27.7 |

system: Plasmodium berghei; test: Antimalarial activity against Plasmodium berghei infected in mouse assessed as inhibition of parasitemia at 50 mg/kg, po administered as single dose measured on day 6 post drug exposure relative to untreated control; format: functional; conditions: 144 h; summary of the method: as §1

| SMILES | inhibition in vivo at 50 mg/kg |
| --- | --- |
| COC(=O)c1c[nH]c2ccc(OCCCc3ccccc3)cc2c1=O | < 1% |

system: Plasmodium falciparum; test: Resistance index, ratio of EC50 for Plasmodium falciparum TM90-C2B to EC50 for Plasmodium falciparum W2; format: functional; conditions: not given

| SMILES | Ratio EC50 |
| --- | --- |
| CCCCc1cc2c(=O)cc[nH]c2cc1OCCOc1ccccc1 | 1.31 |
| CCCCc1cc2c(=O)c(C(=O)O)c[nH]c2cc1OCCOc1ccccc1 | 17.3 |
| CCCCc1cc2c(=O)c(C(=O)NC)c[nH]c2cc1OCCOc1ccccc1 | 299 |
| O=c1cc[nH]c2cc(OCCOc3ccccc3)ccc12 | 1.29 |
| CCc1ccc2[nH]cc(C(=O)OC)c(=O)c2c1 | >74.5 |
| CCCCc1cc2c(=O)c(C(=O)NC(C)C)c[nH]c2cc1OCCOc1ccccc1 | 1.54 |
| COC(=O)c1c[nH]c2ccc(C(C)C)cc2c1=O | >28.8 |
| COC(=O)c1c[nH]c2cc(OCCOc3ccccc3)c(Br)cc2c1=O | 189.5 |
| CCCCc1cc2c(=O)c(I)c[nH]c2cc1OCCOc1ccccc1 | 4.91 |
| COC(=O)c1c[nH]c2ccc(OCCCc3ccccc3)cc2c1=O | 255 |
| CCCCc1cc2c(=O)c(C(=O)N(C)C)c[nH]c2cc1OCCOc1ccccc1 | >108 |
